Results: ChEMBL document CHEMBL1149150, “Novel 3-oxa lipoxin A4 analogues with enhanced chemical and metabolic stability have anti-inflammatory activity in vivo” (J Med Chem, 2004)

Tests used:
[1] = Half life period of compound was determined at a dose of 3 mg/kg by intravenous administration; assay type: ADME, organism-based; design: dose 3 mg/kg, route intravenous; details: rat, in vivo
Procedure, shortened: (§1)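 Rats, n = 3 per route, dosed by iv injection at 3 mg/kg or oral gavage at 5 mg/kg. Plasma analysed by LC/MS–MS with LXA₄ as internal standard on a C18 column (10–80% gradient over 2 min). For methyl ester dosing, the plasma acid formed by hydrolysis was the analyte quantified. Outputs: T1/2, clearance, AUCall, Cmax, Tmax, F.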

[2] = Half life period of compound was determined after intravenous administration at 2 mg/kg; assay type: ADME, organism-based, Canis lupus familiaris; design: dose 2 mg/kg, route intravenous; details: dog, in vivo
Procedure, shortened: (§2)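 Dogs dosed iv at 2 mg/kg or orally at 2 mg/kg. Plasma parameters derived were half-life, Cmax, Tmax and oral bioavailability (F).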

[3] = Area under curve after intravenous administration at 3 mg/kg; assay type: ADME, organism-based; design: dose 3 mg/kg, route intravenous; details: rat, in vivo; procedure, shortened: as §1
[4] = Half life period of compound was determined after peroral administration at 2 mg/kg; assay type: ADME, organism-based, Canis lupus familiaris; design: dose 2 mg/kg, route oral; details: dog, in vivo, po; procedure, shortened: as §2
[5] = F value of compound in rats was determined after peroral administration; assay type: ADME, organism-based; details: rat, in vivo, po; procedure, shortened: as §1
[6] = tested on: Rattus norvegicus; assay: Compound clearance in rats was measured after intravenous administration at 3 mg/kg; assay type: ADME, organism-based; design: dose 3 mg/kg, route intravenous; details: in vivo; procedure, shortened: as §1
[7] = Tmax was measured in rats after peroral administration at 5 mg/kg; assay type: ADME, organism-based; design: dose 5 mg/kg, route oral; details: rat, in vivo, po; procedure, shortened: as §1
[8] = Half life period of compound was determined after peroral administration; assay type: ADME, organism-based; details: rat, in vivo, po; procedure, shortened: as §1
[9] = tested on: Mus sp.; assay: (§3) Inhibition of the edema formation by compound was determined in mice; assay type: functional, organism-based
Procedure, shortened: (§4)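 Mice given ionophore on the ear with topical coapplication of compound at 100, 300 and 600 µg/cm², vehicle and ionophore controls alongside. Euthanized at 24 h. Ear weight taken as edema. Peroxidase (granulocytes) and elastase (neutrophils) activities measured in ear homogenates. N = 8–10 mice per group, mean ± SEM.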

[10] = Bioavailability of compound in dog was determined after peroral administration; assay type: ADME, organism-based, Canis lupus familiaris; details: in vivo, po; procedure, shortened: as §2
[11] = Oral bioavailability in rat; assay type: ADME, organism-based; details: in vivo; procedure, shortened: as §1
[12] = tested on: Mus musculus; assay: as §3; assay type: functional, organism-based; procedure, shortened: as §4
[13] = Bioavailability value of compound in rats was determined after peroral administration; assay type: ADME, organism-based; details: rat, in vivo, po; procedure, shortened: as §1

| Compound | half-life [1] [h] | half-life [2] [h] | AUC [3] [ng·h/mL] | half-life [4] [h] | bioavailability [5] [%] | Cl [6] [mL/min/kg] | Tmax [7] [h] | half-life [8] [h] | ED50 [9] [µg/cm²] | bioavailability [10] [%] | bioavailability [11] [%] | IC50 [12] [ug cm**-2] | bioavailability [13] [%] |
| --- | --- | --- | --- | --- | --- | --- | --- | --- | --- | --- | --- | --- | --- |
| O=C(O)COC[C@H](O)[C@H](O)/C=C/C=C/C#C/C=C/[C@H](O)COc1ccc(F)cc1 | 2.3 | 2.7 | 7000 | 3.2 | 14 | 7 | 1.3 | 2.2 | < 300 | 40 | – | – | – |
| O=C(O)CCC[C@H](O)[C@H](O)/C=C/C=C/C#C/C=C/[C@@H](O)COc1ccc(F)cc1 | 0.1 | – | 900 | – | – | 58 | 0.5 | 1.8 | – | – | 28 | – | – |
| O=C(O)COC[C@H](O)[C@H](O)/C=C/C=C/C=C/C=C/[C@H](O)COc1ccc(F)cc1 | 1.3 | – | 1000 | – | – | 50 | 0.5 | 1.1 | – | – | 4 | < 300 | – |
| COC(=O)CCCC(O)C(O)/C=C/C=C/C=C/C=C/[C@H](O)COc1ccc(F)cc1 (single isomer, unassigned) | 0.3 | – | 1000 | – | – | 51 | 0.5 | 0.5 | – | – | 12 | – | – |
| O=C(O)CCCC(O)C(O)/C=C/C=C/C=C/C=C/[C@H](O)COc1ccc(F)cc1 (single isomer, unassigned) | 0.2 | – | 1800 | – | – | 28 | 1 | 1.1 | – | – | – | – | 13 |
